# Apaf-1 act: activators of human Apaf-1 apoptosome, primary screen, biochemical, DEVD-Rh110 fluorescence, uHTS | 330,000 compounds, 0.31% hits | activity change, negative = activation, % at 20 µM | Apoptotic protease-activating factor 1 (Homo sapiens), O14727 | Apaf-1 apoptosome caspase-3 activation; hits give low values | AID 489031, 2010;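 active means activity change at or below -40% at 20 µM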
# Target sequence (O14727 whole entry, looked up): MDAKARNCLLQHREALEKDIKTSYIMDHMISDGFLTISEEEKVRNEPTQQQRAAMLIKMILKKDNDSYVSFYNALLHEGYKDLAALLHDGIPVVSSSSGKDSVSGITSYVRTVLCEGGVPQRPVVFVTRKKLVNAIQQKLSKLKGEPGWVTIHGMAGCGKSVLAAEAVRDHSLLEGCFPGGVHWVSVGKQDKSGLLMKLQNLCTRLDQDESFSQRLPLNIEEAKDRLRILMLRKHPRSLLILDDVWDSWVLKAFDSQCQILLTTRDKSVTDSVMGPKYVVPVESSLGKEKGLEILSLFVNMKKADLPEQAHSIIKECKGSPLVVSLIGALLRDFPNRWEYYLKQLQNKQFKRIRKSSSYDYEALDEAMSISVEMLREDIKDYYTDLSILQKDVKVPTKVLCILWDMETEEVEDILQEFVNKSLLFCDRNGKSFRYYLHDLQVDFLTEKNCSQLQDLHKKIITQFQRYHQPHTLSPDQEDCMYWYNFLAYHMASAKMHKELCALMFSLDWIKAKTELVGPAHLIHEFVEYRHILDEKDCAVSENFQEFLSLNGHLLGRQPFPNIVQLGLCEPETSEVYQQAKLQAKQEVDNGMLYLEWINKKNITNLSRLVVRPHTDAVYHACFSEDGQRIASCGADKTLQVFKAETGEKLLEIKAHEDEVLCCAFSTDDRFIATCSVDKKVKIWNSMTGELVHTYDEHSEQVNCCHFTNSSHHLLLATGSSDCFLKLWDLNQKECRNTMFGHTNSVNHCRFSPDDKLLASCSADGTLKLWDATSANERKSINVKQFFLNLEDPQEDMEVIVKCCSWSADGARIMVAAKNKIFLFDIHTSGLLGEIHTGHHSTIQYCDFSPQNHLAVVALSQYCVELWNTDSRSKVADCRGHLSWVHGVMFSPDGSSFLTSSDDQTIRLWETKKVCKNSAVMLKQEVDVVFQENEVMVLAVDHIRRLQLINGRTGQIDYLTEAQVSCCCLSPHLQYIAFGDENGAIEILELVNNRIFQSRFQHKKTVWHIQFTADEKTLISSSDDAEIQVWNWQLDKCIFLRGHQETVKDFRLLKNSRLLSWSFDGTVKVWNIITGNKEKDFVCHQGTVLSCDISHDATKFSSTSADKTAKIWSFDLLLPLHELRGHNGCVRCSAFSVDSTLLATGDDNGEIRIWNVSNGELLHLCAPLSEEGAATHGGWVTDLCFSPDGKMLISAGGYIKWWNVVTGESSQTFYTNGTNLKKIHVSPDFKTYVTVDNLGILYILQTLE
#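 Material: biochemical Apaf-1 apoptosome reconstitution; Medium: 20 mM HEPES buffer, pH 7.5, containing CHAPS and BSA; Reagent: dATP, cytochrome c, and (Z-DEVD)2-Rh110 caspase-3 substrate; Times: 30 min preincubation, 50 min reaction, room temperature; Signal: Rh110 fluorescence, excitation 480 nm, emission 540 nm; Measure: Caspase-3 activity via Apaf-1.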
# Hits are given with their value; i = inactive. These entries were drawn from the full list.
SMILES,Apaf-1 act
C#CCOCCOCCOCCNc1nc(N2CCN(C(=O)[C@H](CCCCN)n3cc([C@@H](N)C(C)CC)nn3)CC2)nc(N2CCN(C(=O)[C@H](Cc3cc4ccccc4[nH]3)n3cc([C@@H](N)C(C)CC)nn3)CC2)n1 (some centres undefined),i
Cc1[nH][nH]c(=O)c1C(c1ccc(-c2ccc(F)cc2)o1)c1c(C)[nH][nH]c1=O,i
COc1ccc(/C=C2/Sc3ccc(C(=O)NCCN4CCCCCC4)cc3NC2=O)cc1,i
c1cc(SC2CCCCC2)cc(-c2nc3cnccn3c2NC2CCCCC2)c1,i
CN(C)S(=O)(=O)c1ccc(NC(=O)CN2CCCC2c2ccc3c(c2)OCCCO3)cc1 (centres undefined),i
Cc1sc2ncnc(N3CCC(C(=O)N(C)CC(=O)Nc4ccccc4Cl)CC3)c2c1C,i
Cc1ccc2c(c1)c1cccc3c1n2CCN3CCC(N)=O,i
CCCCCC#CCC#CCC#CCC#CCCCC(=O)O,i
CS(=O)c1nc(-c2ccc(Br)cc2)cc(-c2ccccc2)c1C#N (centres undefined),i
C=C(C)C(=O)Nc1cccc(C2=NOC3(C2)C[C@H](C(N)=O)N(C(=O)CC#N)C3)c1 (some centres undefined),-166
COC(=O)CCC(=O)OC1(C)C(=O)C2=CN(CCc3ccccn3)C(c3ccc(OC)cc3)=CC2=C(Br)C1=O (centres undefined),i
C=C(C)C(=O)Nc1cccc(C2=NOC3(C2)C[C@H](C(N)=O)N(C(=O)CC)C3)c1 (some centres undefined),-271
C[C@H](CO)N1C[C@H](C)[C@@H](CN(C)Cc2ccc(Oc3ccccc3)cc2)Oc2c(NC(=O)C3CC3)cccc2C1=O,i
CCCCN(CC)S(=O)(=O)c1ccc(C(=O)N(CCCN(C)C)c2nc3cc(C)cc(C)c3s2)cc1,i
CCN(CC)CCCNC1=C(Cl)C(=O)c2ccccc2C1=O,i
CCOc1ccc(/C=C/[N+](=O)[O-])c2ccccc12,i
CCCCc1ccc(Nc2nc(CCC)cc(=O)[nH]2)cc1,i
C=CCn1c(SCC(=O)Nc2sccc2C(N)=O)nc2sc(CC)cc2c1=O,i
O=C(Cc1ccc(Br)cc1)Nc1ccccc1N1CCCC1,-65.5
Nc1ccc(C(=O)O)c(O)c1,i
O=C(NCCc1c[nH]c2ccccc12)OCCSS(=O)(=O)O,-93.5
O=C1C(NS(=O)(=O)c2cccs2)=C(N2CCN(c3ccccc3)CC2)C(=O)c2ccccc21,i
FC(F)(F)c1cc(CCN2CCNC[C@@H]2c2ccccc2)cc(C(F)(F)F)c1,i
Nc1ccc2nc3c(c(Cl)c2c1)CCCC3,i
COC(=O)C1=C(C)N(Cc2ccccc2)C(=NCCc2c[nH]c3ccccc23)N[C@H]1c1cccc(F)c1,i
SMILES,Apaf-1 act
CCn1cc(CN2CCC(n3nccc3NC(=O)c3cccc(F)c3)CC2)cn1,-302
O=C(NC(Cc1ccc2c(c1)OCO2)C(=O)NC(Cc1ccccc1)C(=O)O)c1ccccc1 (centres undefined),-41.7
CN(CC(=O)Nc1ccc(F)cc1)C(=O)C1CC(=O)N(Cc2ccccc2)C1 (centres undefined),i
CC[C@H](C)[C@@H]1NC(=O)[C@H]([C@@H](C)CC)NC(=O)[C@@H](CC(C)C)NC(=O)[C@H](Cc2ccccc2)NC(=O)[C@H](Cc2ccccc2)NC(=O)[C@@H]2CCCN2C(=O)[C@@H]2CCCN2C(=O)[C@H](C(C)C)NC(=O)[C@H](CC(C)C)NC1=O,i
Cc1ccc(C(=O)NC(C)c2nc3ccccc3n2CC(=O)Nc2c(C)cc(C)cc2C)cc1 (centres undefined),-100.0
COc1ccc2cc1Oc1ccc(cc1)CC1c3c(cc(OC)c4c3Oc3cc5c(cc3O4)CCNC5C2)CCN1C (centres undefined),i
CCN(CC)CCOC(=O)c1ccc(N/C=C(/C#N)c2nc(-c3ccc4c(c3)OCO4)cs2)cc1,i
CCN(CC)CCOC(=O)c1ccc(N/C=C(/C#N)c2nc(-c3ccc(OC)c(OC)c3)cs2)cc1,i
CCCCOc1cc(C(=O)OCCN(CC)CC)ccc1N,i
CCCCCCCCNC(C)C(O)c1ccc(SC(C)C)cc1 (centres undefined),i
O=C(COc1ccc2ccc(=O)oc2c1)Nc1ccc(N2CCCCC2)cc1,i
COc1cc2sc3cc(NCC[C@@H]4CCCN4C)ccc3c(=O)c2cc1OC,i
COc1ccc(O)c(N)c1,i
Cc1ccc(-c2nn3c(C)nnc3c3ccccc23)cc1S(=O)(=O)NCc1ccccc1,i
CN(C)CCCNC(=O)C[C@H]1C[C@H](C(=O)N2CCCCC2)[C@@]2(CCc3ccccc3)c3[nH]c4ccc(Cl)cc4c3CCN2C1=O,i
COc1ccc(NC(=O)CCn2c(=S)[nH]c3ccccc3c2=O)cc1,i
CC(C)C(C(=O)O)N1C(=O)/C(=C/C=C/c2ccco2)SC1=S (centres undefined),i
CCOC(=O)C1=C(c2ccccc2)NC(N)=NC1c1ccc(OCc2ccc(Cl)cc2)c(OC)c1 (centres undefined),i
C#CCOCCOCCOCCNc1nc(N2CCN(C(=O)CCCCCCCCCCNC(=O)[C@@H](CCC(=O)O)n3cc(CCCCCN)nn3)CC2)nc(N2CCN(C(=O)CCCCCCCCCCNC(=O)[C@H]([C@@H](C)CC)n3cc(CCCCCN)nn3)CC2)n1,i
COc1nc(N/N=C/c2ccc(-c3ccccc3[N+](=O)[O-])o2)nc(N2CCOCC2)n1,i
c1ccc2c(NCCCN3CCOCC3)c3ccccc3nc2c1,-62.7
O=C1c2ccccc2-c2onc3ccc(NCc4ccco4)c1c23,i
Cc1ccc(N2CCN(S(=O)(=O)c3cccs3)CC2C)cc1 (centres undefined),i
CCN(CC)c1ccc(NC(=O)CCS(=O)(=O)c2ccc(Br)cc2)c(C)c1,-136
CCCCn1c2ccccc2c2nnc(SCC(=O)NC3=NN=C(c4ccccc4)CS3)nc21,-68.9
SMILES,Apaf-1 act
C=C(C)C(=O)Nc1ccc2c(c1)OCCOCCOCCO2,-447.5
COc1ccccc1N1CCN(C(=O)C(C)CS(=O)(=O)c2ccc3c(c2)NC(=O)CS3)CC1 (centres undefined),-428
OCCCCNc1cccc2ccccc12,i
CCCCC(=O)NC(c1ccc(C(C)C)cc1)c1ccc2cccnc2c1O (centres undefined),-463
CCN1CCCC1CNC(=O)C1CCN(Cc2nc(-c3cccc(Br)c3)oc2C)CC1 (centres undefined),-89.5
CC1CN(S(=O)(=O)c2cccc(C(=O)N(CCc3ccccc3)Cc3ccccc3)c2)CC(C)O1 (centres undefined),i
COCc1ccc(CN2CCC(C(=O)Nc3cccc(-c4cccc(Cl)c4)c3)CC2)o1,i
CCCCCCCCCCOC(=O)Cn1c(COc2ccc(Cl)cc2)[n+](C)c2ccccc21,i
O=C(c1cccc(S(=O)(=O)NCc2ccccc2)c1)N1CCN(c2cccc(C(F)(F)F)c2)CC1,i
CCc1cc(CNC(=O)c2ccc(OC3CCN(CCc4ccccc4)CC3)cc2)on1,-41.4
CCCCn1c(NC(=O)c2ccc(Br)o2)c(S(=O)(=O)c2ccccc2)c2nc3ccccc3nc21,i
COCCn1c(SCC(=O)NNC(=O)c2cc(Cl)ccc2OC)nnc1-c1ccncc1,i
CC(=O)c1ccc(N2CCN(S(=O)(=O)c3ccc4c5c3CC(=O)N5CC(C)S4)CC2)cc1 (centres undefined),i
CCOc1ccc(NC(=O)CCS(=O)(=O)c2ccc(Br)cc2)cc1,-109.0
O=C(NC1=C(Nc2ccc(Cl)cc2)C(=O)c2ccccc2C1=O)c1ccccc1,i
O=C(OCc1cc(Cl)ccc1OC(F)F)c1ccc([N+](=O)[O-])o1,i
CNS(=O)(=O)Cc1ccc2[nH]cc(CCN(C)C)c2c1,i
CCCN(CC(=O)Nc1ccccc1C)C(=O)CCCOc1ccc(Br)cc1,i
O=C(Cc1cc(=O)[nH][nH]1)N/N=C/c1ccccc1Cl,i
CN(C)CCCN(C(=O)CCc1ccccc1)c1nc2ccc(Cl)cc2s1,i
O=C(CCS(=O)(=O)c1ccc(Br)cc1)Nc1cc(F)ccc1F,-129.1
CC(Nc1cccc2ccccc12)C(=O)N/N=C/c1ccccn1 (centres undefined),i
CC(C)[C@H](NC(=O)N1CCC(Cc2ccccc2)CC1)C(=O)O,i
C[C@H](CO)N1C[C@H](C)[C@@H](CN(C)Cc2ccc(Cl)c(Cl)c2)Oc2c(NC(=O)CCC(F)(F)F)cccc2C1=O,i
